What was measured:
HT1080 cells = experiment: Live cell imaging of subcellular uptake and wash-out kinetics; format: cell-based
Procedure, shortened: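 HT1080 cells grown in DMEM with non-essential amino acids, 10% FBS and 1% penicillin-streptomycin, then imaged live in glass coverslip-bottom dishes on an inverted deconvolution microscope (40x objective, 37°C, 5% CO2). Prewarmed fluorescent probe was added to 1 μM, with images every second. Cells were then washed twice into drug-free medium. Nuclear and nucleolar regions of interest were fitted to uptake and clearance curves.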

[1] = Mouse plasma clearance of fluorescent probes after intravenous injection; format: in vivo; settings: 75 nmol i.v., biexponential fit
Procedure, shortened: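 Nude mice (6–8 weeks) with HT-1080 tumours in dorsal skin window chambers, under 1–2% isoflurane. Vessels labelled with Angiosense-750 or Pacific Blue–dextran. 75 nmol probe in 1:1 dimethylacetamide:solutol plus PBS, sonicated, given by tail-vein catheter during time-lapse intravital imaging (scans every 10 s). Plasma signal taken from intravascular regions of interest and fitted to biexponential decay.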

[2] = Plasma protein binding by rapid equilibrium dialysis; format: in vitro ADME; settings: 10 μM in mouse serum, 37°C, 4 hours
Procedure, shortened: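 Probe equilibrated in mouse serum against PBS on a shaker. Both compartments then adjusted with plasma or PBS to a 50:50 PBS:plasma final matrix to even out fluorescence effects. Fluorescence read on a plate reader to give the bound fraction.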

[3] = test system: tumor blood vessels of HT-1080 xenografts; settings: previous observations; cited from earlier work

Structure (SMILES): Cc1cc(C)n2c1C=C1C=CC(CCC(=O)N3CCN(C(=O)c4cc(Cc5n[nH]c(=O)c6ccccc56)ccc4F)CC3)=[N+]1[B-]2(F)F [olaparib-BODIPY FL]
- Washing time to remove non-specific ER staining (HT1080 cells; HT1080 cells after 1 μM incubation, washed with fresh media): Within five minutes
- Cellular uptake half-life (HT1080 cells; HT1080 cells, 1 μM): 1.18 min
- Mouse plasma clearance t1/2,alpha [1]: 5.16 min
- Mouse plasma clearance t1/2,beta [1]: 85.7 min
- C0 ([1]; read-out: Mouse plasma clearance C0): 7 µM
- Mouse plasma protein binding [2]: 99.23% (+/− 0.11%)
- Vascular permeability in tumor vessels versus mouse ear vessels [3]: the same in tumor vessels and mouse ear vessels

— publication PMC3981972 (Molecular cancer therapeutics, 2014)
